Source: ChEMBL document CHEMBL2331331 (J Med Chem, 2013)
The source made the active and inactive calls. The calls are words filed in the database; no cut-off is given here.

Tests used:
MV4-11 [1] = assay: Induction of apoptosis in human MV4-11 cells assessed as early apoptotic cells at 0.01 uM after 24 hrs by annexin V-FITC/propidium iodide staining-based FACS flow cytometric analysis (reference value: 1.61%); type: functional
HL-60 = assay: Cytotoxicity against human HL60 cells assessed as growth inhibition after 72 hrs by MTT assay; conditions: HL-60, 72 h
[2] = molecular target: Serine/threonine-protein kinase/endoribonuclease IRE1 (Homo sapiens, UniProt O75460); assay: Inhibition of ERN1 (unknown origin)
Sequence of Serine/threonine-protein kinase/endoribonuclease IRE1 (O75460 whole entry): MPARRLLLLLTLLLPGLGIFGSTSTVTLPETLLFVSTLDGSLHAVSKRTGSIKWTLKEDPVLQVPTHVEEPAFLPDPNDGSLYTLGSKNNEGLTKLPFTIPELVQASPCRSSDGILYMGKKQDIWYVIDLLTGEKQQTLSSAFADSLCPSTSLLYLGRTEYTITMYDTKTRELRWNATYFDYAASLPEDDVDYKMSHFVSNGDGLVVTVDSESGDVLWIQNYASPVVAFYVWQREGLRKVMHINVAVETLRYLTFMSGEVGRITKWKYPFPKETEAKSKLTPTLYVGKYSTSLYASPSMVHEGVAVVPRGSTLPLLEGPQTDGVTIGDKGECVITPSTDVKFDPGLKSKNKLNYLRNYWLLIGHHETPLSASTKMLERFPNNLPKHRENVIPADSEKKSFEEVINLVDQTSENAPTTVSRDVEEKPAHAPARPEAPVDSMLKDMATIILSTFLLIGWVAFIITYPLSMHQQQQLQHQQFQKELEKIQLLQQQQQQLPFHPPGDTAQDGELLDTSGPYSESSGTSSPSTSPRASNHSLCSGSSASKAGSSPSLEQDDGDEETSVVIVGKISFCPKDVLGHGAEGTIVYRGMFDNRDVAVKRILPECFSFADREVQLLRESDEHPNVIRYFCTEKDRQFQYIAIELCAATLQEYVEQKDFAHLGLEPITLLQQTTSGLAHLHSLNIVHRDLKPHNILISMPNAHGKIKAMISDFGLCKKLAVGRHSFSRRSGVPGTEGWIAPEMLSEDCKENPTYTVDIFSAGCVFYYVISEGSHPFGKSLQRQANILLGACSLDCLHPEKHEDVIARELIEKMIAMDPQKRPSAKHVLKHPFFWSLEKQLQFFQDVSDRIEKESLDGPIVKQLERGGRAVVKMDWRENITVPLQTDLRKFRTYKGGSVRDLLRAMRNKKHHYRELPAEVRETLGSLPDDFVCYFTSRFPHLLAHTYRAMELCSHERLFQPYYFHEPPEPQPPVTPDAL

MV4-11 [3] = assay: Induction of apoptosis in human MV4-11 cells assessed as late apoptotic cells at 0.01 uM after 24 hrs by annexin V-FITC/propidium iodide staining-based FACS flow cytometric analysis (reference value: 4.28%); type: functional
MV4-11 [4] = assay: Induction of apoptosis in human MV4-11 cells assessed as early apoptotic cells at 0.003 uM after 24 hrs by annexin V-FITC/propidium iodide staining-based FACS flow cytometric analysis (reference value: 1.61%); type: functional
[5] = molecular target: Serine/threonine-protein kinase PLK1 (Homo sapiens, UniProt P53350); assay: Inhibition of PLK1 (unknown origin)
Sequence of Serine/threonine-protein kinase PLK1 (P53350 whole entry): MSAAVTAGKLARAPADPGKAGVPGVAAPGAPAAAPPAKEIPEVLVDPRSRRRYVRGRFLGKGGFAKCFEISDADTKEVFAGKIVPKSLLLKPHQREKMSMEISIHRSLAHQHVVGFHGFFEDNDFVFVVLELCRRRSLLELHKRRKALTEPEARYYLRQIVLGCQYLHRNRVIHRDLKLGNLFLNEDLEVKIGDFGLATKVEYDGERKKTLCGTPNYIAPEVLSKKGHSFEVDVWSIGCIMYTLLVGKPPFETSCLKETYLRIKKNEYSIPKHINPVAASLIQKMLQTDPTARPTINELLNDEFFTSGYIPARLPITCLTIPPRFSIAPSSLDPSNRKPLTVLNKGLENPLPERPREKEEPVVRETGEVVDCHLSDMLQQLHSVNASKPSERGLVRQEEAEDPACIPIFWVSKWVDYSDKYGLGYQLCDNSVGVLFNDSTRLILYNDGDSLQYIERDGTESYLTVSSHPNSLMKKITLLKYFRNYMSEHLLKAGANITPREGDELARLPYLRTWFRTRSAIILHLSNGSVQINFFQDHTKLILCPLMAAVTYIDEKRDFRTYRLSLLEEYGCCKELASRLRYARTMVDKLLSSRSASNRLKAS

[6] = molecular target: T1, Receptor-type tyrosine-protein kinase FLT3 (Homo sapiens, UniProt P36888); assay: Inhibition of FLT3 phosphorylation in human MV4-11 cells after 20 hrs by Western blotting analysis; type: cell-based
T1 sequence (P36888 whole entry): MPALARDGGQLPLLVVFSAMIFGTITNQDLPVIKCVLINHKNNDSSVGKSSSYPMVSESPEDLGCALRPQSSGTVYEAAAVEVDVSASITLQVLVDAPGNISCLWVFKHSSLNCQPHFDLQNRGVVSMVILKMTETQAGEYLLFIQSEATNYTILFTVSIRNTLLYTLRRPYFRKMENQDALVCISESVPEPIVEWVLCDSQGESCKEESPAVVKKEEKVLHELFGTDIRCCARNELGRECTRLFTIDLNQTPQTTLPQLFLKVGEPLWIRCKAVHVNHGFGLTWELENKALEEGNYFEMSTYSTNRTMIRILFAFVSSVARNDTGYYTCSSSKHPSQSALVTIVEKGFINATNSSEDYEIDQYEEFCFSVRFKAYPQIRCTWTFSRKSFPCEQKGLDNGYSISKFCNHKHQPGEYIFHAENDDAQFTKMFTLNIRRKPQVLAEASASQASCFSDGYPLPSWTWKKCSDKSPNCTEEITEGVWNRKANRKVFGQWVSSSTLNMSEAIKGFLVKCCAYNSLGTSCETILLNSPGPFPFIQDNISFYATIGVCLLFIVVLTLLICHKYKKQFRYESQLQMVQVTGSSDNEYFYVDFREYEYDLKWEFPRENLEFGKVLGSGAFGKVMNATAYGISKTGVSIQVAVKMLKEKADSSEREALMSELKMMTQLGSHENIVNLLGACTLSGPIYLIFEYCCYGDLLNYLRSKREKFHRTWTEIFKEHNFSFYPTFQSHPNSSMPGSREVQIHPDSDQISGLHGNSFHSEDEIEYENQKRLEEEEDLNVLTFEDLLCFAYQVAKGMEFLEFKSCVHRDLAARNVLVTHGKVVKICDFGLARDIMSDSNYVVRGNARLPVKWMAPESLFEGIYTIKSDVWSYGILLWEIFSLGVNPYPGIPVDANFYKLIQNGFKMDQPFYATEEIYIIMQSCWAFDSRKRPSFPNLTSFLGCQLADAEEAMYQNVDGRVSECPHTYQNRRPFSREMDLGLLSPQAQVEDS

[7] = molecular target: Vascular endothelial growth factor receptor 2 (Danio rerio) (UniProt Q5GIT4); assay: (§1) Inhibition of VEGFR2 in transgenic zebrafish embryo assessed as inhibition of intersegmental vessels formation measured 33 hrs post fertilization by fluorescence microscopic analysis
Outline: (§2)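 FLK-1:EGFP transgenic zebrafish embryos, 10 per well, exposed at 28.5 °C from 15 to 31 hpf to compound in fish water at 1.25, 2.5 or 5 μM (diluted from a 10 mmol/L DMSO stock); 0.3% DMSO as vehicle control. Embryos were imaged at 33 hpf, and ISVs above the yolk extension were scored for length. n = 11, mean ± SD, ANOVA.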

[8] = molecular target: Vascular endothelial growth factor receptor 2 (Danio rerio, UniProt Q5GIT4); assay: as §1; outline: as §2
[9] = molecular target: Serine/threonine-protein kinase PAK 2 (Homo sapiens, UniProt Q13177); assay: Inhibition of PAK2 (unknown origin)
Sequence of Serine/threonine-protein kinase PAK 2 (Q13177 whole entry): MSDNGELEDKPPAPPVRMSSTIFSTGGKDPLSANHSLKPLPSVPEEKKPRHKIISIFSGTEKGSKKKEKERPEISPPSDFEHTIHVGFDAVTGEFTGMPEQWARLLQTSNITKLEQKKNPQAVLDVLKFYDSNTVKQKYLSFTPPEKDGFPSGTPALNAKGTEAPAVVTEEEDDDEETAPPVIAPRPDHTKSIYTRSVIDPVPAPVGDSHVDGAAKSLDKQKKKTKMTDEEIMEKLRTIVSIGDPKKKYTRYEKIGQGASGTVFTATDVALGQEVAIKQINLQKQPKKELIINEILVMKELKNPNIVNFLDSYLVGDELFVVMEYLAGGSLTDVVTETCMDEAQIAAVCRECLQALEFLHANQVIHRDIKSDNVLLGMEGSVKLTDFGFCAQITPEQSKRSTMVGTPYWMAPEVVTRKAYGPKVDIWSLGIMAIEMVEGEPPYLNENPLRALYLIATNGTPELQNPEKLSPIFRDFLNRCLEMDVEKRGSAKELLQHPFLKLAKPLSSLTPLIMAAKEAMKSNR

LoVo = assay: Cytotoxicity against human LoVo cells assessed as growth inhibition after 72 hrs by MTT assay
[10] = molecular target: Serine/threonine-protein kinase PAK 4 (Homo sapiens, UniProt O96013); assay: Inhibition of PAK4 (unknown origin)
Sequence of Serine/threonine-protein kinase PAK 4 (O96013 whole entry): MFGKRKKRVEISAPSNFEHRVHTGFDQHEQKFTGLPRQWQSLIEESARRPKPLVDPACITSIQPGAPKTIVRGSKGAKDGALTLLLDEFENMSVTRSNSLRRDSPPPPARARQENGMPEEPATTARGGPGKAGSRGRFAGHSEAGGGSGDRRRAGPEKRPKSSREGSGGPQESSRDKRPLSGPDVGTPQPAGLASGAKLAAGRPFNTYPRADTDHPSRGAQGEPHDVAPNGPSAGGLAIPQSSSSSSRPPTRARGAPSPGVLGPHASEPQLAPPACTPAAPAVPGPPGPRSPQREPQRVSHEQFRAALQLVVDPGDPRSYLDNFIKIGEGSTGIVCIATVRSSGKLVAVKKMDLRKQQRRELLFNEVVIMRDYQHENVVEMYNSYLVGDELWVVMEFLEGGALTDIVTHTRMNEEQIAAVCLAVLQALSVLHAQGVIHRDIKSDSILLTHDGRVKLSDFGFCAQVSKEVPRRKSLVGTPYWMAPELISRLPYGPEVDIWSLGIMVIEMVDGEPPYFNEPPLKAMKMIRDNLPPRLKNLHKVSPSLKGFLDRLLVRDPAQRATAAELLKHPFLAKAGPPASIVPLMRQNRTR
Outline: (§3)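 Single selected panel of recombinant human protein kinases, screened in vitro. The value reported is the IC50 against each kinase.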

[11] = molecular target: Receptor tyrosine-protein kinase erbB-2 (Homo sapiens, UniProt P04626); assay: Inhibition of ERBB2 (unknown origin); outline: as §3
Sequence of Receptor tyrosine-protein kinase erbB-2 (P04626 whole entry): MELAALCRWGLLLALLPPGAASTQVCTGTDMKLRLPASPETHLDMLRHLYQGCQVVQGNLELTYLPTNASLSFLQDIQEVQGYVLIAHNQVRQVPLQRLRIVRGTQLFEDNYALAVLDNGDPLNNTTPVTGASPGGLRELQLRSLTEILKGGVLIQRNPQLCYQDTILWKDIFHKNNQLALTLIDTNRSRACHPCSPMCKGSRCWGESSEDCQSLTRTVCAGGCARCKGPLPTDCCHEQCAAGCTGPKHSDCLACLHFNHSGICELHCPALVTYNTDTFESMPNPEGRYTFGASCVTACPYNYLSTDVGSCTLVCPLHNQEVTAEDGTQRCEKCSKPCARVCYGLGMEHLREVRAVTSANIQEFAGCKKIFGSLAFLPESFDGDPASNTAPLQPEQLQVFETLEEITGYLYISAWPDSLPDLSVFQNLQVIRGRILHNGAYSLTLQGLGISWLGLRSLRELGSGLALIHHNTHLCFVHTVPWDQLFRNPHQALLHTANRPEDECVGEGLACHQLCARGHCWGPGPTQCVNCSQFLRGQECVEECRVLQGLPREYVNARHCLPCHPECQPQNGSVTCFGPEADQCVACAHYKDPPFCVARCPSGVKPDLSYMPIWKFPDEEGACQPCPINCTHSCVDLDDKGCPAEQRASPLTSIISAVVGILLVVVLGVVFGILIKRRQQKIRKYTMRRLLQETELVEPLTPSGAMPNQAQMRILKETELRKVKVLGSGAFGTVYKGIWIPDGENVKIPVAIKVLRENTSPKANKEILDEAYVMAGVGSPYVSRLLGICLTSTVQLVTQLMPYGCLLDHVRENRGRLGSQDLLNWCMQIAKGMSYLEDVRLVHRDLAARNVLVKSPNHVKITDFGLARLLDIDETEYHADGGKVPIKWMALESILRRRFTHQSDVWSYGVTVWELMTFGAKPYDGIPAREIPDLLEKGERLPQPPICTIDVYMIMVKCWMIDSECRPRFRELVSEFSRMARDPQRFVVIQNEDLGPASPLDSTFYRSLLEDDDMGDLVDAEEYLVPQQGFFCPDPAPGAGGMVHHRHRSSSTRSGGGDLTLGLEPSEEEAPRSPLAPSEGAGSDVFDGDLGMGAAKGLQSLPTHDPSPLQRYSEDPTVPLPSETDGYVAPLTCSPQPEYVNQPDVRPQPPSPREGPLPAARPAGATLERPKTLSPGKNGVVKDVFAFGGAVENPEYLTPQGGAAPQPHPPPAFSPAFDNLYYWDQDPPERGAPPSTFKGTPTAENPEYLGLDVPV

HCT-116 = assay: Cytotoxicity against human HCT116 cells assessed as growth inhibition after 72 hrs by MTT assay; conditions: HCT-116, 72 h
[12] = molecular target: Mast/stem cell growth factor receptor Kit (Homo sapiens, UniProt P10721); assay: Inhibition of c-Kit (unknown origin)
Sequence of Mast/stem cell growth factor receptor Kit (P10721 whole entry): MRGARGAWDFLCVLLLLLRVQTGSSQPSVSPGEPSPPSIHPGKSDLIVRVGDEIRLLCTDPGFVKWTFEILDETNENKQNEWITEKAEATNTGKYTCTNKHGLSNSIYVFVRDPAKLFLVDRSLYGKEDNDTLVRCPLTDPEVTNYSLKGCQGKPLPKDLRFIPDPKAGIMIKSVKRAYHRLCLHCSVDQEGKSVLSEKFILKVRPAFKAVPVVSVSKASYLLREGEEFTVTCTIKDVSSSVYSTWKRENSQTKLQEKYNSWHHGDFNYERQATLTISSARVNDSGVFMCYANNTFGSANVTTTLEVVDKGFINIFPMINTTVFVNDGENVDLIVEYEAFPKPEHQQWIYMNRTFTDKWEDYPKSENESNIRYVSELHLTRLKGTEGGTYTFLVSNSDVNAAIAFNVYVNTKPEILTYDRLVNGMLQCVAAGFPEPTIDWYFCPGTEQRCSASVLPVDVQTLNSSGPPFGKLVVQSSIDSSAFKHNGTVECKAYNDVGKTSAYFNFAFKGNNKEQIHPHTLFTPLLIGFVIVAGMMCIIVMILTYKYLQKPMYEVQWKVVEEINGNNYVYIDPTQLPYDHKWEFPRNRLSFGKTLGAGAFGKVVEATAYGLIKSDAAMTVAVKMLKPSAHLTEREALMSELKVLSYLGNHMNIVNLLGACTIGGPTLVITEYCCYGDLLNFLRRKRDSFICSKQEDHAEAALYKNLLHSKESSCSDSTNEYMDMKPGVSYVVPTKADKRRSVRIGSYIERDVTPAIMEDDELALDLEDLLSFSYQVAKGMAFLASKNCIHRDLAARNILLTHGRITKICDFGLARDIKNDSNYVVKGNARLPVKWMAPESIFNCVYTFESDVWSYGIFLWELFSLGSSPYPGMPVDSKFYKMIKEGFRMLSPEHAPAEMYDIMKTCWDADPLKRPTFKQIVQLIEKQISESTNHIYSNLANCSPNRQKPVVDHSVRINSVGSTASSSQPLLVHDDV

[13] = molecular target: Platelet-derived growth factor receptor alpha (Homo sapiens, UniProt P16234); assay: Inhibition of PDGFRalpha (unknown origin)
MV4-11 [14] = assay: Induction of apoptosis in human MV4-11 cells assessed as early apoptotic cells at 0.03 uM after 24 hrs by annexin V-FITC/propidium iodide staining-based FACS flow cytometric analysis (reference value: 1.61%); type: functional
[15] = Cmax in Sprague-Dawley rat at 10 mg/kg/day, po measured within 7 hrs; type: ADME, organism-based; design: dose 10 mg/kg/day, route oral; conditions: in vivo
[16] = molecular target: T1, Receptor-type tyrosine-protein kinase FLT3; assay: Inhibition of FLT3 in human MV4-11 cells assessed as inhibition of Erk1/2 phosphorylation after 20 hrs by Western blotting analysis; type: cell-based
[17] = molecular target: Cyclin-dependent kinase 2 (Homo sapiens, UniProt P24941); assay: Inhibition of CDK2 (unknown origin)
MDA-MB-468 = assay: Cytotoxicity against human MDA-MB-468 cells assessed as growth inhibition after 72 hrs by MTT assay; conditions: MDA-MB-468, 72 h
MV4-11 [18] = assay: Antitumor activity against FLT3-ITD-positive human MV4-11 cells xenografted in NOD-SCID mouse assessed as tumor growth inhibition at 10 mg/kg/day, po after 3 days by Ki67 staining-based light microscopic analysis relative to vehicle-treated control; type: functional, organism-based
Outline: (§4)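 Mice (NOD-SCID) bearing sc MV4-11 tumors given 10 mg/kg/d by oral gavage. Tumors removed after 2–4 days and formalin-fixed. Sections immunostained for Ki67 (proliferation) or p-STAT5, or TUNEL-stained (apoptosis). Imaged by light microscopy and compared with vehicle group.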

U-937 = assay: Cytotoxicity against human U937 cells assessed as growth inhibition after 72 hrs by MTT assay; conditions: U-937, 72 h
Mus musculus = assay: Inhibition of FLT3-ITD mutant in human MV4-11 cells xenografted in NOD-SCID mouse assessed as inhibition of STAT5 phosphorylation at 10 mg/kg/day, po after 3 days by immunostaining method relative to vehicle-treated control; type: functional, organism-based; outline: as §4

IC50 [2]: > 10 µM
IC50 [5]: > 10 µM
IC50 [6]: 0.003 µM
inhibition [7]: Dose-dependent effect
IC50 [8]: 2.5 µM
IC50 [9]: > 10 µM
IC50 [10]: > 10 µM
IC50 [11]: > 10 µM
IC50 [12]: 0.507 µM
IC50 [13]: 0.223 µM
Cmax [15]: 15100 ng/mL
IC50 [16]: 0.001 µM
IC50 [17]: > 10 µM
Compound: O=C(Nc1ccc(Oc2ncnc3[nH]ncc23)cc1)Nc1ccc(Cl)c(C(F)(F)F)c1
Activity (MV4-11 [1]): 5.88%
IC50 (HL-60): > 10 µM
Activity (MV4-11 [3]): 9.64%
Activity (MV4-11 [4]): 5.16%
IC50 (LoVo): > 10 µM
IC50 (HCT-116): > 10 µM
Activity (MV4-11 [14]): 8.93%
IC50 (MDA-MB-468): 6.68 µM
TGI (MV4-11 [18]): Active
IC50 (U-937): > 10 µM
inhibition (Mus musculus): Active
